Converted amounts (≈) assume the structure as drawn.
Assays:
Format in all cases: functional
Peptostreptococcus = test: In vitro activity against Peptostreptococcus sp.(TB-11)
How it was run: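 MIC for anaerobic bacteria, measured on Wilkins-Chalgren agar.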

Clostridium perfringens [1] = test: In vitro activity against Clostridium perfringens (104AT13124)
Bacteroides fragilis [2] = test: In vitro activity against Bacteroides fragilis (SFM2975-7)
How it was run: (§1)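 MIC determined under anaerobic conditions on Wilkins-Chalgren agar.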

Clostridium perfringens [3] = test: In vitro activity against Clostridium perfringens (SFBC 2026)
Bacteroides fragilis [4] = test: In vitro activity against Bacteroides fragilis (UC-2); how it was run: as §1
Phocaeicola vulgatus [5] = test: In vitro activity against Bacteroides vulgatus(SFBC 2375); how it was run: as §1
Hoylesella loescheii = test: In vitro activity against Bacteroides loescheii (ATCC 15930).; how it was run: as §1
[6] = tested on: Bacteroides thetaiotaomicron; test: In vitro activity against Bacteroides thetaiotaomicron (106); how it was run: as §1
[7] = tested on: Peptoniphilus asaccharolyticus; test: In vitro activity against Peptococcus asaccharolyticus (ATCC 14963).; how it was run: as §1
[8] = tested on: Bacteroides thetaiotaomicron; test: In vitro activity against thetaiotaomicron (ATCC 29741)
How it was run: (§2)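 Anaerobic MICs measured by agar dilution on Wilkins-Chalgren agar.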

Clostridioides difficile [9] = test: In vitro activity against Clostridium difficile (ATCC 9689)
Bacteroides fragilis [10] = test: In vitro activity against Bacteroides fragilis (SFM2906A); how it was run: as §1
Phocaeicola vulgatus [11] = test: In vitro activity against Bacteroides vulgatus(792); how it was run: as §1
[12] = tested on: Prevotella melaninogenica; test: In vitro activity against Bacteroides melaninogenicus (ATCC 25845).; how it was run: as §1
Prevotella disiens = test: In vitro activity against Bacteroides disiens (ATCC 29426); how it was run: as §1
[13] = tested on: Bacteroides thetaiotaomicron; test: In vitro activity against Bacteroides thetaiotaomicron (SFM2975-2); how it was run: as §1
Fusobacterium nucleatum = test: In vitro activity against Fusobacterium nucleatum (ATCC 25586); how it was run: as §1
Veillonella parvula = test: In vitro activity against Veillonella parvula (ATCC 10790); how it was run: as §2
[14] = tested on: Bacteroides thetaiotaomicron; test: In vitro activity against Bacteroides thetaiotaomicron (ATCC 29742); how it was run: as §1
Bacteroides fragilis [15] = test: In vitro activity against Bacteroides fragilis (784); how it was run: as §1
Parvimonas micra = test: In vitro activity against Peptostreptococcus micros (ATCC 33270).; how it was run: as §1
Prevotella bivia = test: In vitro activity against Bacteroides bivius(B 6140); how it was run: as §1
Clostridioides difficile [16] = test: In vitro activity against Clostridium difficile (ATCC 17857)
Thomasclavelia ramosa = test: In vitro activity against Clostridium ramosum (7); how it was run: as §1
Finegoldia magna = test: In vitro activity against Peptococcus magnus (ATCC 29328); how it was run: as §1
Bacteroides fragilis [17] = test: In vitro activity against Bacteroides fragilis (105AT25285); how it was run: as §1

CCC[C@@H]1C[C@@H](C(=O)N[C@@H]([C@H]2O[C@H](SC)[C@H](O)[C@@H](O)[C@H]2O)[C@H](C)Cl)N(C)C1 [CLINDAMYCIN]
MIC (Peptostreptococcus): 0.06 µg/mL (≈ 0.141 µM) | MIC (Clostridium perfringens [1]): 0.03 µg/mL (≈ 0.0706 µM) | MIC (Bacteroides fragilis [2]): 2 µg/mL (≈ 4.71 µM) | MIC (Clostridium perfringens [3]): 0.25 µg/mL (≈ 0.588 µM) | MIC (Bacteroides fragilis [4]): 0.5 µg/mL (≈ 1.18 µM) | MIC (Phocaeicola vulgatus [5]): < 0.015 µg/mL | MIC (Hoylesella loescheii): 0.5 µg/mL (≈ 1.18 µM) | MIC [6]: 4 µg/mL (≈ 9.41 µM) | MIC [7]: 0.06 µg/mL (≈ 0.141 µM) | MIC [8]: 8 µg/mL (≈ 18.8 µM) | MIC (Clostridioides difficile [9]): 4 µg/mL (≈ 9.41 µM) | MIC (Bacteroides fragilis [10]): 0.5 µg/mL (≈ 1.18 µM) | MIC (Phocaeicola vulgatus [11]): < 0.015 µg/mL | MIC [12]: 0.03 µg/mL (≈ 0.0706 µM) | MIC (Prevotella disiens): < 0.015 µg/mL | MIC [13]: 0.5 µg/mL (≈ 1.18 µM) | MIC (Fusobacterium nucleatum): 0.25 µg/mL (≈ 0.588 µM) | MIC (Veillonella parvula): 0.06 µg/mL (≈ 0.141 µM) | MIC [14]: 4 µg/mL (≈ 9.41 µM) | MIC (Bacteroides fragilis [15]): 1 µg/mL (≈ 2.35 µM) | MIC (Parvimonas micra): 0.06 µg/mL (≈ 0.141 µM) | MIC (Prevotella bivia): < 0.015 µg/mL | MIC (Clostridioides difficile [16]): 8 µg/mL (≈ 18.8 µM) | MIC (Thomasclavelia ramosa): 1 µg/mL (≈ 2.35 µM) | MIC (Finegoldia magna): 1 µg/mL (≈ 2.35 µM) | MIC (Bacteroides fragilis [17]): 2 µg/mL (≈ 4.71 µM)

Source: ChEMBL document CHEMBL1124180, “Asymmetric synthesis and properties of the enantiomers of the antibacterial agent 7-(3-aminopyrrolidin-1-yl)-1-(2,4-difluorophenyl)-1,4-dihydro-6- fluoro-4-oxo-1,8-naphthyridine-3-carboxylic acid hydrochloride” (J Med Chem, 1988)
